According to ChEMBL document CHEMBL4411337, “2-Aminothiazole Derivatives as Selective Allosteric Modulators of the Protein Kinase CK2. 1. Identification of an Allosteric Binding Site” (J Med Chem, 2019):
Values belong to the compound of their own block, whether it stands above or below them. The source made the active and inactive calls. The rule behind the calls is not given here.

Key:
[1] = molecular target: Muscle, skeletal receptor tyrosine-protein kinase (Homo sapiens) (UniProt O15146); assay: Inhibition of MUSK (unknown origin) assessed as residual activity at 50 uM relative to control
Summary of the method: (§1)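 Selectivity profiling against a panel of 44 human kinases. For each kinase, ATP was set to that kinase's Km. Values are residual activity in duplicate assays.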

[2] = molecular target: Serine/threonine-protein kinase haspin (Homo sapiens) (UniProt Q8TF76); assay: Inhibition of haspin (unknown origin) assessed as residual activity at 50 uM relative to control
Summary of the method: (§2)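 Profiling panel of 44 human kinases. ATP set to each kinase's Km. Run in duplicate; duplicates within 15–17% of each other.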

[3] = molecular target: MAP kinase-interacting serine/threonine-protein kinase 1 (Homo sapiens) (UniProt Q9BUB5); assay: Inhibition of MNK1 (unknown origin) assessed as residual activity at 50 uM relative to control; summary of the method: as §1
[4] = molecular target: Mast/stem cell growth factor receptor Kit (Homo sapiens) (UniProt P10721); assay: Inhibition of cKIT (unknown origin) assessed as residual activity at 50 uM relative to control; summary of the method: as §2
[5] = molecular target: Homeodomain-interacting protein kinase 3 (Homo sapiens) (UniProt Q9H422); assay: Inhibition of HIPK3 (unknown origin) assessed as residual activity at 50 uM relative to control; summary of the method: as §1
[6] = molecular target: Serine/threonine-protein kinase TBK1 (Homo sapiens) (UniProt Q9UHD2); assay: Inhibition of TBK1 (unknown origin) assessed as residual activity at 50 uM relative to control; summary of the method: as §2
[7] = molecular target: Receptor-interacting serine/threonine-protein kinase 2 (Homo sapiens) (UniProt O43353); assay: Inhibition of RIPK2 (unknown origin) assessed as residual activity at 50 uM relative to control; summary of the method: as §2
Chain of Receptor-interacting serine/threonine-protein kinase 2 (Homo sapiens) (O43353 whole entry): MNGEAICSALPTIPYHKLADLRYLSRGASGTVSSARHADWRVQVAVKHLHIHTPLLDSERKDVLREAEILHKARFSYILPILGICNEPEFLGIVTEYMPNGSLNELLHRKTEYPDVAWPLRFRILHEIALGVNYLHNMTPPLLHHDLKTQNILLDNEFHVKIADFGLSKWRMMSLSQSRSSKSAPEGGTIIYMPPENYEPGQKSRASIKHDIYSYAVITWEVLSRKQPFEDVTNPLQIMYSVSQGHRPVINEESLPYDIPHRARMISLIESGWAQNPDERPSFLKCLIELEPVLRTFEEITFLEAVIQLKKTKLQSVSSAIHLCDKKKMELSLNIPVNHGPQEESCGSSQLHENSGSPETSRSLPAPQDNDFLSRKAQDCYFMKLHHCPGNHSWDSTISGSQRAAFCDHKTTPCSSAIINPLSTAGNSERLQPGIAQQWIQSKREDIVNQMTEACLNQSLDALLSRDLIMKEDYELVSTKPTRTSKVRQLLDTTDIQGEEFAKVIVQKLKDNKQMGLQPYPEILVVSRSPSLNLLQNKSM

[8] = molecular target: Rho-associated protein kinase 1 (Homo sapiens) (UniProt Q13464); assay: Inhibition of ROCK1 (unknown origin) assessed as residual activity at 50 uM relative to control; summary of the method: as §2
[9] = molecular target: Myosin light chain kinase 2, skeletal/cardiac muscle (Homo sapiens) (UniProt Q9H1R3); assay: Inhibition of MLCK2 (unknown origin) assessed as residual activity at 50 uM relative to control; summary of the method: as §1
Chain of Myosin light chain kinase 2, skeletal/cardiac muscle (Homo sapiens) (Q9H1R3 whole entry): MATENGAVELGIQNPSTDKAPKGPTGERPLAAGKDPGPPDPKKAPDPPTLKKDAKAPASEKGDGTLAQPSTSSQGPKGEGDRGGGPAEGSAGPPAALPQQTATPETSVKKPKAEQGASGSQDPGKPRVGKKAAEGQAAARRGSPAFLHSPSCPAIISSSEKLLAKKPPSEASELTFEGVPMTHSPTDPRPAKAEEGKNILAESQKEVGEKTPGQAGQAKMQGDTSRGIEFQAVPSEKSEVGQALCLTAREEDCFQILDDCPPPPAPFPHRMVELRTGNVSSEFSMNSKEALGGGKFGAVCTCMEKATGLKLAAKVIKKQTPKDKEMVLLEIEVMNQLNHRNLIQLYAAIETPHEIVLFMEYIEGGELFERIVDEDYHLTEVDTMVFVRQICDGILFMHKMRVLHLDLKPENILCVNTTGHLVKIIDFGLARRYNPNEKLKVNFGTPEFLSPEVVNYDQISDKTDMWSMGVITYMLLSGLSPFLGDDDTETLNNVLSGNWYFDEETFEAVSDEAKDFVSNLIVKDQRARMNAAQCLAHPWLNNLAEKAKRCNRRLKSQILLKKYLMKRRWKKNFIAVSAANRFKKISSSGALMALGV

[10] = molecular target: Tyrosine-protein kinase ABL1 (Homo sapiens) (UniProt P00519); assay: Inhibition of ABL (unknown origin) assessed as residual activity at 50 uM relative to control; summary of the method: as §1
[11] = molecular target: Platelet-derived growth factor receptor alpha (Homo sapiens) (UniProt P16234); assay: Inhibition of PDGFRalpha (unknown origin) assessed as residual activity at 50 uM relative to control; summary of the method: as §1
[12] = molecular target: Dual specificity protein kinase CLK3 (Homo sapiens) (UniProt P49761); assay: Inhibition of CLK3 (unknown origin) assessed as residual activity at 50 uM relative to control; summary of the method: as §1
[13] = molecular target: Epidermal growth factor receptor (Homo sapiens) (UniProt P00533); assay: Inhibition of EGFR (unknown origin) assessed as residual activity at 50 uM relative to control; summary of the method: as §1
[14] = molecular target: Death-associated protein kinase 3 (Homo sapiens) (UniProt O43293); assay: Inhibition of DAPK3 (unknown origin) assessed as residual activity at 50 uM relative to control; summary of the method: as §1
Chain of Death-associated protein kinase 3 (Homo sapiens) (O43293 whole entry, looked up): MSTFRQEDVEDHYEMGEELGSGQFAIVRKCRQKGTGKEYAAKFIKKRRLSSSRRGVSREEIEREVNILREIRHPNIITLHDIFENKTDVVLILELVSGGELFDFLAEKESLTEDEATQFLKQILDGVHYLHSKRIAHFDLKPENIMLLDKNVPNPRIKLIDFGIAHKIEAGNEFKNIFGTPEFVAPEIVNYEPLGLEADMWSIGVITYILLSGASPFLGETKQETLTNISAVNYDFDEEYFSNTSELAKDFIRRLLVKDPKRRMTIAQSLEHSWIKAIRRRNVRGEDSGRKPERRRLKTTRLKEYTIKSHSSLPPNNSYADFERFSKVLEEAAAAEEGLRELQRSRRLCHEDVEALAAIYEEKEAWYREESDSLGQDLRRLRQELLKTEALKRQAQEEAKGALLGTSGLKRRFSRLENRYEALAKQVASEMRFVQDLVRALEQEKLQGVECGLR

[15] = molecular target: Ephrin type-A receptor 4 (Homo sapiens) (UniProt P54764); assay: Inhibition of EPHA4 (unknown origin) assessed as residual activity at 50 uM relative to control; summary of the method: as §1
[16] = molecular target: Glycogen synthase kinase-3 beta (Homo sapiens) (UniProt P49841); assay: Inhibition of GSK3beta (unknown origin) assessed as residual activity at 50 uM relative to control; summary of the method: as §1
[17] = molecular target: Serine/threonine-protein kinase Chk2 (Homo sapiens) (UniProt O96017); assay: Inhibition of CHK2 (unknown origin) assessed as residual activity at 50 uM relative to control; summary of the method: as §1
[18] = molecular target: Serine/threonine-protein kinase pim-1 (Homo sapiens) (UniProt P11309); assay: Inhibition of PIM1 (unknown origin) assessed as residual activity at 50 uM relative to control; summary of the method: as §1
Chain of Serine/threonine-protein kinase pim-1 (Homo sapiens) (P11309 whole entry, looked up): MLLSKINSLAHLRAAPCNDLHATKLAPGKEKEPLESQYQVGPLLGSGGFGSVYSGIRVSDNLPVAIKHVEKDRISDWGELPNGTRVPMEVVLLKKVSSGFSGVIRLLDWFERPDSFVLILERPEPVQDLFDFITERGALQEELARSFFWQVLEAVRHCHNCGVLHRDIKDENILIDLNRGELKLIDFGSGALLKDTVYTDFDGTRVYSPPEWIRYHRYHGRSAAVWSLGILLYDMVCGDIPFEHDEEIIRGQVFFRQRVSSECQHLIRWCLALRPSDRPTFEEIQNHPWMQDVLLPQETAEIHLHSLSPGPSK

[19] = molecular target: Dual specificity protein kinase CLK4 (Homo sapiens) (UniProt Q9HAZ1); assay: Inhibition of CLK4 (unknown origin) assessed as residual activity at 50 uM relative to control; summary of the method: as §1
Chain of Dual specificity protein kinase CLK4 (Homo sapiens) (Q9HAZ1 whole entry, looked up): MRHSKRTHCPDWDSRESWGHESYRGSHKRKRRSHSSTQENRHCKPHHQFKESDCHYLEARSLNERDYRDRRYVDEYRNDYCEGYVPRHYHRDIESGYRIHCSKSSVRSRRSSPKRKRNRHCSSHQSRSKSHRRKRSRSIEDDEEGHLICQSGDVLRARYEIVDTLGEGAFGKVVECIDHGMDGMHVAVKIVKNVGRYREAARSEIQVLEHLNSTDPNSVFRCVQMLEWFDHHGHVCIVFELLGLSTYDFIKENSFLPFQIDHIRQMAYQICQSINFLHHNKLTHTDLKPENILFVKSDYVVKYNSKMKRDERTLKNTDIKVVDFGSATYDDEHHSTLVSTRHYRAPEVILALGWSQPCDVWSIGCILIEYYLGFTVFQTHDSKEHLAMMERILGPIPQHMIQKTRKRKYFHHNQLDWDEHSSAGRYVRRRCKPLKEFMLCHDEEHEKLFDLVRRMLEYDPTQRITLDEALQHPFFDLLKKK

[20] = molecular target: Dual specificity protein kinase CLK1 (Homo sapiens) (UniProt P49759); assay: Inhibition of CLK1 (unknown origin) assessed as residual activity at 50 uM relative to control; summary of the method: as §1
[21] = molecular target: Dual specificity protein kinase CLK2 (Homo sapiens) (UniProt P49760); assay: Inhibition of CLK2 (unknown origin) assessed as residual activity at 50 uM relative to control; summary of the method: as §1
[22] = molecular target: Cyclin-dependent kinase 1/cyclin B1 (Homo sapiens) (UniProt P06493+P14635); assay: Inhibition of CDK1/cyclin B (unknown origin) assessed as residual activity at 50 uM relative to control; type: protein-complex assay; summary of the method: as §1
[23] = molecular target: Activin receptor type-1 (Homo sapiens) (UniProt Q04771); assay: Inhibition of ALK2 (unknown origin) assessed as residual activity at 50 uM relative to control; summary of the method: as §1
[24] = molecular target: Tyrosine-protein kinase JAK2 (Homo sapiens) (UniProt O60674); assay: Inhibition of JAK2 (unknown origin) assessed as residual activity at 50 uM relative to control; summary of the method: as §1
Chain of Tyrosine-protein kinase JAK2 (Homo sapiens) (O60674 whole entry): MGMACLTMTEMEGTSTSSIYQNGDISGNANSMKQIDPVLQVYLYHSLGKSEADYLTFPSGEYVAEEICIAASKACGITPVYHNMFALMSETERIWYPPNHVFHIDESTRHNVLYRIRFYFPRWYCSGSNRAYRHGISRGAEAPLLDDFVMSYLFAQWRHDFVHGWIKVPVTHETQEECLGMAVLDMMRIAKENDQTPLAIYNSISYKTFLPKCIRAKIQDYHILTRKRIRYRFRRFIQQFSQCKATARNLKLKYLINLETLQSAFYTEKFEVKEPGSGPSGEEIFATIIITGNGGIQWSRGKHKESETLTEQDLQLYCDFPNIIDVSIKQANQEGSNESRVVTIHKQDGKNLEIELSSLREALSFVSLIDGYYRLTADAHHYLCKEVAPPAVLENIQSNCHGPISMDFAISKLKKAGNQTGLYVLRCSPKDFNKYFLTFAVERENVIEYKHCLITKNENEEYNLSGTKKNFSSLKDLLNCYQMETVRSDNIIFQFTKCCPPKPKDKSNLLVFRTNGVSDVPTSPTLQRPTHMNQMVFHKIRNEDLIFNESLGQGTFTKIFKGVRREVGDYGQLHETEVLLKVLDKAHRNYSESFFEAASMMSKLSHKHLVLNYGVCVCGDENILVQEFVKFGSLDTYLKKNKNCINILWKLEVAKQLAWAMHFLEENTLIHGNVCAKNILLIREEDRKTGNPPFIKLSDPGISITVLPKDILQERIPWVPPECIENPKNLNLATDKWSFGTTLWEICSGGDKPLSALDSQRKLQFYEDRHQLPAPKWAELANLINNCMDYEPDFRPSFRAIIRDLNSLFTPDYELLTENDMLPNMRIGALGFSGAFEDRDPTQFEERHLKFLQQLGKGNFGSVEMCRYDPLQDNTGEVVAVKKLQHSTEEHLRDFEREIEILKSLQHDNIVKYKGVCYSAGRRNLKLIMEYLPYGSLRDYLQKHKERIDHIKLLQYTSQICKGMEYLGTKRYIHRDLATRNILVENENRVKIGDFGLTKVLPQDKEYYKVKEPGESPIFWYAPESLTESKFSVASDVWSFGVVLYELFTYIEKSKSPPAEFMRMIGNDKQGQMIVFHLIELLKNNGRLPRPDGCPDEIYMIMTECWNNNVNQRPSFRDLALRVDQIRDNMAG

[25] = molecular target: Dual specificity tyrosine-phosphorylation-regulated kinase 1A (Homo sapiens) (UniProt Q13627); assay: Inhibition of DYRK1A (unknown origin) assessed as residual activity at 50 uM relative to control; summary of the method: as §1
[26] = molecular target: Homeodomain-interacting protein kinase 2 (Homo sapiens) (UniProt Q9H2X6); assay: Inhibition of HIPK2 (unknown origin) assessed as residual activity at 50 uM relative to control; summary of the method: as §1
[27] = molecular target: Cyclin-dependent kinase 2/cyclin E1 (Homo sapiens) (UniProt P24864+P24941); assay: Inhibition of CDK2/cyclin E (unknown origin) assessed as residual activity at 50 uM relative to control; type: protein-complex assay; summary of the method: as §1
[28] = molecular target: Protein kinase C alpha type (Homo sapiens) (UniProt P17252); assay: Inhibition of PKCalpha (unknown origin) assessed as residual activity at 50 uM relative to control; summary of the method: as §2
[29] = molecular target: Casein kinase I isoform gamma-1 (Homo sapiens) (UniProt Q9HCP0); assay: Inhibition of CK1gamma1 (unknown origin) assessed as residual activity at 50 uM relative to control; summary of the method: as §1
[30] = molecular target: Dual specificity mitogen-activated protein kinase kinase 1 (Homo sapiens) (UniProt Q02750); assay: Inhibition of MEK1 (unknown origin) assessed as residual activity at 50 uM relative to control; summary of the method: as §1
[31] = molecular target: T1, Casein kinase II subunit alpha (Homo sapiens, UniProt P68400); assay: Inhibition of recombinant human GST-tagged CK2alpha at 10 uM in presence of ATP by radiometric kinase assay relative to control
Summary of the method: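 Radiometric assay of CK2α with 100 μM ATP. Single-concentration percent inhibition at 10 μM relative to control. Values are the mean of ≥2 experiments.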
Target sequence in this assay (P68400 whole entry, looked up): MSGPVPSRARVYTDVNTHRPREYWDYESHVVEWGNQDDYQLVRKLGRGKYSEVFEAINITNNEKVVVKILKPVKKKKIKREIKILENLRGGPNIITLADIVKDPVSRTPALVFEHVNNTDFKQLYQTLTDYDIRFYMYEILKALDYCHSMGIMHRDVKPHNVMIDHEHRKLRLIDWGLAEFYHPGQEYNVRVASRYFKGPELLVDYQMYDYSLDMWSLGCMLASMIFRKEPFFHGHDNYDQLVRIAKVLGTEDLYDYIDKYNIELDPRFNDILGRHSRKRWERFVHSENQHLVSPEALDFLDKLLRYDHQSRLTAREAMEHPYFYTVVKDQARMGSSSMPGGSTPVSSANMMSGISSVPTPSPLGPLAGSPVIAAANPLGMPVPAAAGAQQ

[32] = molecular target: T1, Casein kinase II subunit alpha; assay: Non-ATP competitive binding affinity to GST-tagged CK2alpha (unknown origin) assessed as melting temperature at 50 uM by temperature-dependent circular dichroism (reference value: […] degC)
Target sequence in this assay (P68400 whole entry, looked up): as above

[33] = molecular target: T1, Casein kinase II subunit alpha; assay: Inhibition of recombinant human GST-tagged CK2alpha in presence of ATP by radiometric kinase assay
Target sequence in this assay (P68400 whole entry): as the sequence (P68400 whole entry, looked up) above

[34] = molecular target: T1, Casein kinase II subunit alpha; assay: Competitive binding affinity to CK2alpha (1 to 335 residues) (unknown origin) at 10 uM in presence of IP6 by nESI-MS analysis
Target sequence in this assay (P68400 whole entry, looked up): as above

[35] = molecular target: T1, Casein kinase II subunit alpha; assay: Binding affinity to CK2alpha (unknown origin) at 500 uM in presence of kinase inhibitor CX-4945 by STD-based NMR spectroscopy
Summary of the method: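 STD NMR at 600 MHz and 293 K in PBS pH 7.3 with 10 mM NaCl, 2 mM MgCl2 and 10% D2O. […] On-resonance protein saturation was at 0.6 ppm for 2 s. STD factors were normalized so the highest STD factor is 100%.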
Target sequence in this assay (P68400 whole entry, looked up): as above

[36] = molecular target: T1, Casein kinase II subunit alpha; assay: Competitive binding affinity to CK2alpha (1 to 335 residues) (unknown origin) at 10 uM in presence of IP6 by nESI-MS analysis
Summary of the method: (§3)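 Native nESI-MS of CK2α residues 1–335 (10 μM) after buffer exchange into 0.50 M ammonium acetate pH 8.5 with 5% (v/v) DMSO. […] Capillary was 1.6–2.0 kV, cone 30–90 V, collision 10 V, source 20 °C; CsI calibration. Ligand binding was read from the charge-state spectra.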
Target sequence in this assay (P68400 whole entry, looked up): as above

[37] = Solubility of the compound in water; type: physicochemical; details: buffer
[38] = molecular target: T1, Casein kinase II subunit alpha; assay: Competitive binding affinity to CK2alpha (1 to 335 residues) (unknown origin) at 10 uM in presence of IP6 by native mass spectrometry; summary of the method: as §3
Target sequence in this assay (P68400 whole entry, looked up): as above

[39] = molecular target: T1, Casein kinase II subunit alpha; assay: Competitive binding affinity to CK2alpha (1 to 335 residues) (unknown origin) at 10 uM by native mass spectrometry; summary of the method: as §3
[40] = molecular target: T1, Casein kinase II subunit alpha; assay: Mixed-type inhibition of recombinant human GST-tagged CK2alpha in presence of ATP by Lineweaver-Burk plot analysis
Target sequence in this assay (P68400 whole entry): as the sequence (P68400 whole entry, looked up) above

[41] = molecular target: Casein kinase II alpha/beta (Homo sapiens) (UniProt P67870+P68400); assay: Inhibition of recombinant human GST-tagged CK2alpha2/CK2beta2 at 15 uM in presence of ATP by radiometric kinase assay; type: protein-complex assay
[42] = molecular target: T1, Casein kinase II subunit alpha; assay: Inhibition of recombinant human GST-tagged CK2alpha at 15 uM in presence of varying substrate levels by radiometric kinase assay
[43] = molecular target: T1, Casein kinase II subunit alpha; assay: Inhibition of recombinant human GST-tagged CK2alpha at 15 uM in presence of varying ATP levels by radiometric kinase assay

Compound: O=C(O)c1ccc(Nc2nc(-c3cccc(Br)c3)cs2)cc1
Activity [1]: 90% | Activity [2]: 55% | Activity [3]: 101% | Activity [4]: 116% | Activity [5]: 82% | Activity [6]: 75% | Activity [7]: 86% | Activity [8]: 107% | Activity [9]: 39% | Activity [10]: 69% | Activity [11]: 102% | Activity [12]: 86% | Activity [13]: 106% | Activity [14]: 104% | Activity [15]: 27% | Activity [16]: 29% | Activity [17]: 72% | Activity [18]: 57% | Activity [19]: 39% | Activity [20]: 80% | Activity [21]: 67% | Activity [22]: 78% | Activity [23]: 34% | Activity [24]: 98% | Activity [25]: 79% | Activity [26]: 57% | Activity [27]: 107% | Activity [28]: 92% | Activity [29]: 31% | Activity [30]: 95%

Compound: O=[N+]([O-])c1cccc(-c2csc(Nc3ccccc3)n2)c1
inhibition [31]: 27%

Compound: O=C(O)c1ccc(Nc2nc(-c3ccccc3)cs2)cc1
Tm [32]: 50.3 °C | IC50 [33]: 9 µM | Activity [34]: Active | Activity [35]: Active | Activity [36]: Active | solubility [37]: Soluble | Activity [38]: inactive | Activity [39]: Active | Ki [40]: 1.1 µM

Compound: O=C(O)c1ccc(Nc2nc(-c3ccccn3)cs2)cc1
solubility [37]: Soluble

Compound: O=C(O)c1ccc(Nc2nccs2)cc1
inhibition [31]: 0%

The next lines start with the values.

inhibition [31]: 9%
Compound: COC(=O)c1ccc(Nc2nc(-c3cccc([N+](=O)[O-])c3)cs2)cc1

inhibition [41]: Active | IC50 [33]: 27.7 µM | inhibition [42]: Active | inhibition [43]: Active
Compound: O=C(O)c1cccc(Nc2nc(-c3cccc([N+](=O)[O-])c3)cs2)c1
